{"data": "Results collected from several papers", "matrix": "Caco-2", "note": "Each line is one published result; the experiments were not run side by side."}
{"Compound": "CCOCC(=O)N1CCC[C@H](C(=O)NCc2nc(-c3ccc(C)nc3)cs2)C1", "setting": "pH 7.4", "Papp A→B": "15 ×10⁻⁶ cm/s"}
{"Compound": "N#C[C@@]1(c2ccc3c(N)ncnn23)O[C@H](CO)[C@@H](O)[C@H]1O", "setting": "10 µM, 2 h", "Papp A→B": "3.8 ×10⁻⁶ cm/s"}
{"Compound": "CCOCC(=O)N1CCC[C@H](C(=O)NCc2nc(-c3ccc(C#N)nc3)cs2)C1", "setting": "pH 7.4", "Papp A→B": "13 ×10⁻⁶ cm/s"}
{"Compound": "O=c1c(-c2ccc(O)cc2)coc2c([C@@H]3O[C@H](CO)[C@@H](O)[C@H](O)[C@H]3O)c(O)ccc12", "setting": "100 µg/mL, 2 h", "Papp A→B": "45.7 ×10⁻⁶ cm/s"}
{"Compound": "N[C@@H](COCC(=O)N1CCC[C@H](C(=O)NCc2nc(-c3ccc(C(F)(F)F)cc3)cs2)C1)c1ccccc1", "setting": "pH 7.4", "Papp A→B": "8.5 ×10⁻⁶ cm/s"}
{"Compound": "COC(=O)[C@H]1[C@H]2C[C@@H]3c4[nH]c5cc(OC)ccc5c4CCN3C[C@H]2C[C@@H](OC(=O)c2cc(OC)c(OC)c(OC)c2)[C@@H]1OC", "setting": "5 µM, 2 h", "Papp A→B": "0.97 ×10⁻⁶ cm/s"}
{"Compound": "N#Cc1ccc(C[C@H](Nc2nnc(-c3ccc(F)cc3)s2)C(=O)N2CCc3ccccc32)cc1", "setting": "100 µM, 2 h", "Papp A→B": "11.2 ×10⁻⁶ cm/s"}
{"Compound": "O=c1cc(-c2ccc(O)cc2)oc2c([C@@H]3O[C@H](CO)[C@@H](O)[C@H](O)[C@H]3O)c(O)cc(O)c12", "setting": "100 µg/mL", "Papp A→B": "0.316 ×10⁻⁶ cm/s"}
{"Compound": "Cc1ccc2[nH]c(=S)n(Cc3cccnc3)c(=O)c2c1", "setting": "10 µM, 90 min, pH 7.4", "Papp A→B": "35.4 ×10⁻⁶ cm/s"}
{"Compound": "COc1ccc(-c2cc(=O)c3c(O)cc(O[C@@H]4O[C@H](CO[C@@H]5O[C@@H](C)[C@H](O)[C@@H](O)[C@H]5O)[C@@H](O)[C@H](O)[C@H]4O)cc3o2)cc1O", "setting": "100 µg/mL, 2 h", "Papp A→B": "45.2 ×10⁻⁶ cm/s"}
{"Compound": "CN(C)CC(=O)OCc1cc2[nH]c(=S)n(Cc3cccnc3)c(=O)c2cc1Cl", "setting": "10 µM, 90 min, pH 7.4", "Papp A→B": "42.5 ×10⁻⁶ cm/s"}
{"Compound": "O=c1c(O[C@@H]2O[C@H](CO)[C@H](O)[C@H](O)[C@H]2O)c(-c2ccc(O)c(O)c2)oc2cc(O)cc(O)c12", "setting": "200 µg/mL", "Papp A→B": "0.349 ×10⁻⁶ cm/s"}
{"Compound": "COc1ccc(-c2coc3cc(O)ccc3c2=O)cc1", "setting": "100 µg/mL, 2 h", "Papp A→B": "4.66 ×10⁻⁶ cm/s"}
{"Compound": "CCCCCCOC(=O)NC(=N)c1ccc(NCc2nc3cc(C(=O)N(CCC(=O)OCC)c4ccccn4)ccc3n2C)cc1", "setting": "5 µM, 2 h", "Papp A→B": "0.0021 ×10⁻⁶ cm/s"}
{"Compound": "C[C@H]1O[C@@H](O[C@H]2[C@@H](O)C[C@H](O[C@H]3[C@@H](O)C[C@H](O[C@H]4CC[C@@]5(C)[C@H](CC[C@@H]6[C@@H]5C[C@@H](O)[C@]5(C)[C@@H](C7=CC(=O)OC7)CC[C@]65O)C4)O[C@@H]3C)O[C@@H]2C)C[C@H](O)[C@@H]1O", "setting": "10 µM, 2 h", "Papp A→B": "0.48 ×10⁻⁶ cm/s"}
{"Compound": "CC(C)NCC(O)COc1cccc2ccccc12 (stereo not shown)", "setting": "5 µM, 2 h", "Papp A→B": "12.6 ×10⁻⁶ cm/s"}
{"Compound": "CC(C)(N)COCC(=O)N1CCC[C@H](C(=O)NCc2nc(-c3ccc(C(F)(F)F)cc3)cs2)C1", "setting": "pH 7.4", "Papp A→B": "0.18 ×10⁻⁶ cm/s"}
{"Compound": "C[C@@H]1O[C@@H](OC[C@H]2O[C@@H](Oc3c(-c4ccc(OCCO)c(OCCO)c4)oc4cc(OCCO)cc(O)c4c3=O)[C@H](O)[C@@H](O)[C@@H]2O)[C@H](O)[C@H](O)[C@H]1O", "setting": "100 µg/mL, 2 h", "Papp A→B": "6.15 ×10⁻⁶ cm/s"}
{"Compound": "CCN1CCCC1CNC(=O)c1cc(S(N)(=O)=O)ccc1OC (stereo not shown)", "setting": "5 µM, 2 h", "Papp A→B": "0.16 ×10⁻⁶ cm/s"}
{"Compound": "COc1cc(NC(=O)Cn2cc(Cl)c3cc(F)c(-c4cnn(C)c4)cc32)cc(OC)c1OC", "Papp A→B": "0.08 ×10⁻⁶ cm/s"}
{"Compound": "COCC(=O)OCc1cc2[nH]c(=S)n(Cc3cccnc3)c(=O)c2cc1Cl", "setting": "10 µM, 90 min, pH 7.4", "Papp A→B": "0.2 ×10⁻⁶ cm/s"}
{"Compound": "CN/C(=N/CCSCc1nc[nH]c1C)NC#N", "setting": "5 µM, 2 h", "Papp A→B": "0.55 ×10⁻⁶ cm/s"}
{"Compound": "COc1cc(C2Oc3cc([C@H]4Oc5cc(O)cc(O)c5C(=O)[C@@H]4O)ccc3OC2CO)ccc1O (stereo partly shown)", "setting": "100 µg/mL, 2 h", "Papp A→B": "19 ×10⁻⁶ cm/s"}
{"Compound": "NCCOCC(=O)N1CCC[C@H](C(=O)NCc2nc(-c3ccc(C(F)(F)F)cc3)cs2)C1", "setting": "pH 7.4", "Papp A→B": "0.1 ×10⁻⁶ cm/s"}
{"Compound": "CC[C@]1(O)C[C@@H]2CN(CCc3c([nH]c4ccccc34)[C@@](C(=O)OC)(c3cc4c(cc3OC)N(C)[C@H]3[C@@](O)(C(=O)OC)[C@H](OC(C)=O)[C@]5(CC)C=CCN6CC[C@]43[C@@H]65)C2)C1", "setting": "10 µM, 2 h", "Papp A→B": "1.69 ×10⁻⁶ cm/s"}
{"Compound": "COc1ccccc1OCCNCC(O)COc1cccc2[nH]c3ccccc3c12 (stereo not shown)", "setting": "5 µM, 2 h", "Papp A→B": "4.98 ×10⁻⁶ cm/s"}
{"Compound": "CCCCCOC(=O)Nc1nc(=O)n([C@@H]2O[C@H](C)[C@@H](O)[C@H]2O)cc1F", "setting": "4 h", "Papp A→B": "3.24 ×10⁻⁶ cm/s"}
{"Compound": "O=C(NCc1nc(-c2ccc(C(F)(F)F)cc2)cs1)[C@H]1CCCN(C(=O)COCCN2CCCC2)C1", "setting": "pH 7.4", "Papp A→B": "1.8 ×10⁻⁶ cm/s"}
{"Compound": "N#Cc1ccc(C[C@H](NC(=O)Nc2ccc(F)cc2)C(=O)N2CCc3ccccc32)cc1", "setting": "100 µM, 2 h", "Papp A→B": "49.3 ×10⁻⁶ cm/s"}
{"Compound": "COc1ccc([C@@H]2CC(=O)c3c(O)cc(O)cc3O2)cc1O", "setting": "100 µg/mL, 2 h", "Papp A→B": "3.95 ×10⁻⁶ cm/s"}
{"Compound": "C[C@@H]1O[C@@H](OC[C@H]2O[C@@H](Oc3c(-c4ccc(O)c(O)c4)oc4cc(O)cc(O)c4c3=O)[C@H](O)[C@@H](O)[C@@H]2O)[C@H](O)[C@H](O)[C@H]1O", "setting": "200 µg/mL", "Papp A→B": "0.293 ×10⁻⁶ cm/s"}
{"Compound": "O=C(N[C@@H](c1ccccc1)[C@H]1CCCN1)C1=CN(c2ncnc3[nH]ccc23)CCS1", "setting": "10 µM, pH 6.5", "Papp A→B": "< 0.3 ×10⁻⁶ cm/s"}
{"Compound": "O=c1c2cc(Cl)c(CO)cc2[nH]c(=S)n1Cc1cccnc1", "setting": "10 µM, 90 min, pH 7.4", "Papp A→B": "12.3 ×10⁻⁶ cm/s"}
{"Compound": "Oc1cc(O)c2c(c1)O[C@H](c1ccc(O)c(O)c1)[C@@H](O)C2", "setting": "100 µg/mL, 2 h", "Papp A→B": "11.7 ×10⁻⁶ cm/s"}
{"Compound": "O=c1c2cc(Cl)ncc2[nH]c(=S)n1Cc1cccnc1", "setting": "10 µM, 90 min, pH 7.4", "Papp A→B": "34.6 ×10⁻⁶ cm/s"}
{"Compound": "N#Cc1ccc(C[C@H](Nc2c(Nc3ccc(Br)cc3)c(=O)c2=O)C(=O)N2CCc3ccccc32)cc1", "setting": "100 µM, 2 h", "Papp A→B": "2 ×10⁻⁶ cm/s"}
{"Compound": "O=c1c(-c2ccc(O)cc2)coc2cc(O)ccc12", "setting": "100 µg/mL, 2 h", "Papp A→B": "27.4 ×10⁻⁶ cm/s"}
